Experimental data reported in ChEMBL document CHEMBL3120160, “Nucleotide prodrugs of 2'-deoxy-2'-spirooxetane ribonucleosides as novel inhibitors of the HCV NS5B polymerase” (J Med Chem, 2014).

Experiments:
Hepatitis C virus [1] = assay: Antiviral activity against Hepatitis C virus genotype 1b in human Huh7-luc clone ET replicon cells assessed as inhibition of replicon replication after 3 days by luciferase assay; format: functional, organism-based, Hepacivirus hominis; conditions: Huh-7, 72 h
Summary of the method: (§1)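 Huh7 HCV replicon cells treated with compound for 3 days in 384-well format; antiviral EC50 and cytotoxic CC50 are each the mean of at least three repeats.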

[2] = Cytotoxicity against human HuH7 cells assessed as inhibition of cell proliferation after 3 days by BrdU incorporation assay; format: cell-based, Huh-7; summary of the method: as §1
Liver [3] = assay: AUC (0 to infinity) in Sprague-Dawley rat liver assessed as triphosphate metabolite level at 50 mg/kg, po administered as single dose; format: ADME, organism-based; set-up: time infinity, dose 50 mg/kg, route oral; conditions: in vivo
Liver [4] = assay: AUC (0 to last) in Sprague-Dawley rat liver assessed as triphosphate metabolite level at 50 mg/kg, po administered as single dose; format: ADME, organism-based; set-up: time 0 - last, dose 50 mg/kg, route oral; conditions: in vivo
Liver [5] = assay: Tmax in Sprague-Dawley rat liver assessed as triphosphate metabolite level at 50 mg/kg, po administered as single dose; format: ADME, organism-based; set-up: dose 50 mg/kg, route oral; conditions: in vivo
Liver [6] = assay: Cmax in Sprague-Dawley rat liver assessed as triphosphate metabolite level at 50 mg/kg, po administered as single dose measured per gm of tissue; format: ADME, organism-based; set-up: dose 50 mg/kg, route oral; conditions: in vivo
Hepatocyte [7] = assay: Prodrug activation in human hepatocytes assessed as triphosphate metabolite formation at 10 uM after 8 hrs by LC-MS analysis; format: ADME, cell-based
Summary of the method: (§2)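 Prodrugs incubated at 10 μM with rat or human hepatocyte cultures; triphosphate metabolite quantified by LC–MS of cell lysates at 2 and 8 h.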

Hepatocyte [8] = assay: Prodrug activation in rat hepatocytes assessed as triphosphate metabolite formation at 10 uM after 8 hrs by LC-MS analysis; format: ADME, cell-based; summary of the method: as §2
Hepatocyte [9] = assay: Prodrug activation in human hepatocytes assessed as triphosphate metabolite formation at 10 uM after 2 hrs by LC-MS analysis; format: ADME, cell-based; summary of the method: as §2
Hepatocyte [10] = assay: Prodrug activation in rat hepatocytes assessed as triphosphate metabolite formation at 10 uM after 2 hrs by LC-MS analysis; format: ADME, cell-based; summary of the method: as §2
Hepatitis C virus [11] = assay: Ratio of EC50 for Hepatitis C virus genotype 1b harboring NS5B polymerase S282T mutant gene to EC50 for Hepatitis C virus genotype 1b harboring wild type NS5B polymerase in human Huh7-luc clone ET replicon cells by luciferase assay; format: functional, Hepacivirus hominis, Huh-7
Hepatitis C virus [12] = assay: Antiviral activity against Hepatitis C virus genotype 1b harboring NS5B polymerase S282T mutant gene in human Huh7-luc clone ET replicon cells assessed as inhibition of replicon replication after 3 days by luciferase assay; format: functional, organism-based, Hepacivirus hominis; conditions: Huh-7, 72 h
Summary of the method: (§3)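 Activity measured in a transient HCV replicon assay in which the NS5B polymerase carries the S282T substitution.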

[13] = Inhibition of wild type Hepatitis C virus truncated NS5B RNA dependent RNA polymerase lacking C-terminal 21 aminoacids using cIRES as template after 2 hrs by filter plate assay; set-up: species or system Hepacivirus hominis
Summary of the method: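 Wild-type HCV RdRp biochemical assay, tested with the nucleoside 5′-triphosphate (NTP) form; value reported as Ki, the average of two independent experiments.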

Hepatitis C virus [14] = assay: Ratio of EC90 for Hepatitis C virus harboring NS5B polymerase S282T mutant gene to EC90 for Hepatitis C virus harboring wild type NS5B polymerase; format: functional, Hepacivirus hominis
Hepatitis C virus [15] = assay: Antiviral activity against Hepatitis C virus harboring NS5B polymerase S282T mutant gene; format: functional, Hepacivirus hominis; summary of the method: as §3

| SMILES | EC50 (Hepatitis C virus [1]) | CC50 at 72 h [2] | also measured |
| --- | --- | --- | --- |
| [N-]=[N+]=N[C@]1(CO)O[C@@H](n2ccc(=O)[nH]c2=O)[C@@H](O)[C@H]1O | > 100 µM | – | – |
| O=C(OCc1ccccc1)[C@@H](NP(=O)(OC[C@H]1O[C@@H](n2ccc(=O)[nH]c2=O)[C@@]2(CCO2)[C@@H]1O)Oc1ccccc1)c1ccccc1 (mixture of isomers) | > 87.2 µM | > 92.8 µM | – |
| C[C@H](N[P@](=O)(OC[C@H]1O[C@@H](n2ccc(=O)[nH]c2=O)[C@@]2(CCO2)[C@@H]1O)Oc1cccc2ccccc12)C(=O)OCc1ccccc1 | 3.7 µM | > 98 µM | – |
| CC[C@H](N[P@](=O)(OC[C@H]1O[C@@H](n2ccc(=O)[nH]c2=O)[C@@]2(CCO2)[C@@H]1O)Oc1ccccc1)C(=O)OCc1ccccc1 | 4.6 µM | > 98 µM | – |
| CCCCOC(=O)[C@H](C)NP(=O)(OC[C@H]1O[C@@H](n2ccc(=O)[nH]c2=O)[C@@]2(CCO2)[C@@H]1O)Oc1ccccc1 (some centres undefined) | 3.9 µM | > 98 µM | AUC (Liver [3]): 10.48 µg·h/mL; AUClast (Liver [4]): 9.871 µg·h/mL; Tmax (Liver [5]): 6 h; Cmax (Liver [6]): 894 ng/g; Drug metabolism (Hepatocyte [7]): 2730 ng/mL; Drug metabolism (Hepatocyte [8]): 75 ng/mL; Drug metabolism (Hepatocyte [9]): 351 ng/mL; Drug metabolism (Hepatocyte [10]): 152 ng/mL; Ratio EC50 (Hepatitis C virus [11]): 4.8; EC50 (Hepatitis C virus [12]): 18.9 µM |
| CC[C@H](NP(=O)(OC[C@H]1O[C@@H](n2ccc(=O)[nH]c2=O)[C@@]2(CCO2)[C@@H]1O)Oc1ccccc1)C(=O)OC(C)C (mixture of isomers) | > 96.4 µM | > 98 µM | – |
| CC(C)OC(=O)[C@H](C)NP(=O)(OC[C@H]1O[C@@H](n2ccc(=O)[nH]c2=O)[C@@]2(CCO2)[C@@H]1O)Oc1ccccc1 (mixture of isomers) | 20.9 µM | > 98 µM | – |
| C[C@H](N[P@@](=O)(OC[C@H]1O[C@@H](n2ccc(=O)[nH]c2=O)[C@@]2(CCO2)[C@@H]1O)Oc1cccc2ccccc12)C(=O)OCc1ccccc1 | 2.3 µM | > 98 µM | – |
| O=C(CNP(=O)(OC[C@H]1O[C@@H](n2ccc(=O)[nH]c2=O)[C@@]2(CCO2)[C@@H]1O)Oc1ccc(Cl)cc1)OCc1ccccc1 (mixture of isomers) | 0.32 µM | > 98 µM | – |
| CC(C)COC(=O)[C@H](C)NP(=O)(OC[C@H]1O[C@@H](n2ccc(=O)[nH]c2=O)[C@@]2(CCO2)[C@@H]1O)Oc1ccccc1 (mixture of isomers) | 0.23 µM | > 98 µM | – |
| CC[C@H](N[P@@](=O)(OC[C@H]1O[C@@H](n2ccc(=O)[nH]c2=O)[C@@]2(CCO2)[C@@H]1O)Oc1ccccc1)C(=O)OCc1ccccc1 | 4.9 µM | > 98 µM | – |
| C[C@H](N[P@@](=O)(OC[C@H]1O[C@@H](n2ccc(N)nc2=O)[C@@]2(CCO2)[C@@H]1O)Oc1ccccc1)C(=O)OCc1ccccc1 | 41.5 µM | > 98 µM | – |
| CC(C)CCOC(=O)[C@H](C)NP(=O)(OC[C@H]1O[C@@H](n2ccc(=O)[nH]c2=O)[C@@]2(CCO2)[C@@H]1O)Oc1ccccc1 (mixture of isomers) | 3.5 µM | > 98 µM | – |
| Cc1ccc(C(C)C)c(OP(=O)(N[C@@H](C)C(=O)OCc2ccccc2)OC[C@H]2O[C@@H](n3ccc(=O)[nH]c3=O)[C@@]3(CCO3)[C@@H]2O)c1 (mixture of isomers) | 7.5 µM | 29.6 µM | – |
| C[C@@]1(O)[C@H](O)[C@@H](CO)O[C@H]1n1ccc(N)nc1=O | 4.6 µM | > 98 µM | – |
| C[C@H](NP(=O)(OC[C@H]1O[C@@H](n2ccc(=O)[nH]c2=O)[C@@]2(CCO2)[C@@H]1O)Oc1ccc(Cl)cc1)C(=O)OCc1ccccc1 (mixture of isomers) | 1.3 µM | > 98 µM | – |

| SMILES | EC50 (Hepatitis C virus [1]) | CC50 at 72 h [2] | also measured |
| --- | --- | --- | --- |
| C[C@H](N[P@](=O)(OC[C@H]1O[C@@H](n2ccc(=O)[nH]c2=O)[C@@]2(CCO2)[C@@H]1O)Oc1ccccc1)C(=O)OCc1ccccc1 | 2.1 µM | > 98 µM | – |
| Nc1ccn([C@@H]2O[C@H](CO)[C@@H](O)[C@]23CCO3)c(=O)n1 | 17.1 µM | > 98 µM | – |
| CC[C@H](NP(=O)(OC[C@H]1O[C@@H](n2ccc(=O)[nH]c2=O)[C@@]2(CCO2)[C@@H]1O)Oc1ccccc1)C(=O)OCc1ccccc1 (mixture of isomers) | 5.7 µM | > 98 µM | AUClast (Liver [4]): 1.108 µg·h/mL; Tmax (Liver [5]): 6 h; Cmax (Liver [6]): 419 ng/g; Drug metabolism (Hepatocyte [7]): 1480 ng/mL; Drug metabolism (Hepatocyte [8]): 87 ng/mL; Drug metabolism (Hepatocyte [9]): 202 ng/mL; Drug metabolism (Hepatocyte [10]): 215 ng/mL |
| C[C@H](NP(=O)(OC[C@H]1O[C@@H](n2ccc(=O)[nH]c2=O)[C@@]2(CCO2)[C@@H]1O)Oc1ccccc1)C(=O)OCc1ccccc1 (mixture of isomers) | 5.7 µM | > 98 µM | AUClast (Liver [4]): 3.263 µg·h/mL; Tmax (Liver [5]): 2 h; Cmax (Liver [6]): 775 ng/g; Drug metabolism (Hepatocyte [7]): 2457 ng/mL; Drug metabolism (Hepatocyte [8]): 81 ng/mL; Drug metabolism (Hepatocyte [9]): 304 ng/mL; Drug metabolism (Hepatocyte [10]): 112 ng/mL |
| C[C@@]1(F)[C@H](O)[C@@H](CO)O[C@H]1n1ccc(N)nc1=O | 1.9 µM | > 98 µM | – |
| COC(=O)C(C)(C)NP(=O)(OC[C@H]1O[C@@H](n2ccc(=O)[nH]c2=O)[C@@]2(CCO2)[C@@H]1O)Oc1ccccc1 (mixture of isomers) | 37.9 µM | > 98 µM | – |
| CCCCOC(=O)[C@H](C)N[P@](=O)(OC[C@H]1O[C@@H](n2ccc(=O)[nH]c2=O)[C@@]2(CCO2)[C@@H]1O)Oc1ccccc1 | 2.2 µM | > 98 µM | – |
| O=c1ccn([C@@H]2O[C@H](CO)[C@@H](O)[C@]23CCO3)c(=O)[nH]1 | > 98 µM | > 98 µM | Ki [13]: 2.4 µM |
| C[C@H](N[P@@](=O)(OC[C@H]1O[C@@H](n2ccc(=O)[nH]c2=O)[C@@]2(CCO2)[C@@H]1O)Oc1ccccc1)C(=O)OCc1ccccc1 | 5 µM | > 98 µM | – |
| CCCCOC(=O)[C@H](C)N[P@@](=O)(OC[C@H]1O[C@@H](n2ccc(=O)[nH]c2=O)[C@@]2(CCO2)[C@@H]1O)Oc1ccccc1 | 5.3 µM | > 98 µM | – |
| C[C@H](N[P@](=O)(OC[C@H]1O[C@@H](n2ccc(N)nc2=O)[C@@]2(CCO2)[C@@H]1O)Oc1ccccc1)C(=O)OCc1ccccc1 | 35.8 µM | > 98 µM | – |
| CC(C)OC(=O)[C@H](C)NP(=O)(OC[C@H]1O[C@@H](n2ccc(N)nc2=O)[C@@]2(CCO2)[C@@H]1O)Oc1ccccc1 (mixture of isomers) | 0.74 µM | > 98 µM | – |
| C[C@H](NP(=O)(OC[C@H]1O[C@@H](n2ccc(N)nc2=O)[C@@]2(CCO2)[C@@H]1O)Oc1ccc(Cl)cc1)C(=O)OCc1ccccc1 (mixture of isomers) | 2.6 µM | > 98 µM | – |
| C[C@H](NP(=O)(OC[C@H]1O[C@@H](n2ccc(=O)[nH]c2=O)[C@@]2(CCO2)[C@@H]1O)Oc1cccc2ccccc12)C(=O)OCc1ccccc1 (mixture of isomers) | 2 µM | > 98 µM | AUC (Liver [3]): 9.142 µg·h/mL; AUClast (Liver [4]): 8.427 µg·h/mL; Tmax (Liver [5]): 6 h; Cmax (Liver [6]): 754 ng/g; Drug metabolism (Hepatocyte [7]): 3373 ng/mL; Drug metabolism (Hepatocyte [8]): 107 ng/mL; Drug metabolism (Hepatocyte [9]): 1713 ng/mL; Drug metabolism (Hepatocyte [10]): 293 ng/mL |
| CC(C)OC(=O)[C@H](C)N[P@](=O)(OC[C@H]1O[C@@H](n2ccc(=O)[nH]c2=O)[C@](C)(F)[C@@H]1O)Oc1ccccc1 [SOFOSBUVIR] | – | – | Ratio (Hepatitis C virus [14]): 18.6; EC90 (Hepatitis C virus [15]): 7.8 µM |
